Assays:
Homo sapiens [1] = test: Apparent total body clearance in fasted healthy human at 400 mg BID, po administered as suspension for 7 days; assay type: ADME, organism-based; conditions: in vivo, 168 h
How it was run: (§1)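 Twelve healthy subjects took oral suspension for 7 days as 400 mg BID or 200 mg QID, either fasting or with a Boost-type nutritional supplement, in a crossover with 14–21 day washouts. Nonfat snacks of 800 cal/day or less were allowed. Plasma was sampled 0–168 h after the day-7 morning dose only and analysed by LC-MS/MS. AUC is AUC_τ, normalized to dose.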

Homo sapiens [2] = test: Toxicity in healthy human assessed as adverse events at 400 mg administered as single dose suspension; assay type: organism-based; conditions: in vivo
How it was run: (§2)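 Healthy volunteers monitored for adverse events, vital signs, clinical laboratory values and 12-lead ECG. Adverse events tabulated by body system or organ class and severity and summarized by treatment across the crossover regimens.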

[3] = AUC in fasted healthy human at 400 mg administered as single dose suspension 5 mins before consumption of high fat meal; assay type: ADME, organism-based; conditions: plasma
How it was run: (§3)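 In a crossover of 12 healthy subjects, each took a single 400 mg oral suspension dose 5 min before, midway through (about 10 min into a 20-min meal), or 20 min after a high-fat meal of about 50 g fat. Plasma was drawn 0–168 h and measured by LC-MS/MS. Parameters are noncompartmental, with AUC to the last measurable time.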

Homo sapiens [4] = test: Toxicity in healthy human assessed as adverse events at 200 mg QID, po administered as suspension for 7 days coadministered with nutritional supplement; assay type: organism-based; conditions: in vivo, 168 h; how it was run: as §2
Homo sapiens [5] = test: Toxicity in healthy human assessed as dizziness at 400 mg BID, po administered as suspension for 7 days; assay type: organism-based; conditions: in vivo, 168 h
How it was run: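 Healthy volunteers (n = 12) took oral posaconazole suspension (40 mg/ml) for 7 days in a four-way randomized crossover with a 14- to 21-day washout. Subjects stayed fasted throughout, with nonfat snacks up to 800 cal/day allowed. Where given, Boost was taken with each dose. Safety covered adverse events, vital signs, clinical labs and 12-lead ECG, with AEs tabulated by body system and severity per treatment.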

[6] = Apparent total body clearance in fasted healthy human at 400 mg administered as single dose suspension after consumption of high fat meal; assay type: ADME, organism-based; conditions: in vivo; how it was run: as §3
[7] = AUC in fasted healthy human at 400 mg administered as single dose suspension after consumption of high fat meal; assay type: ADME, organism-based; conditions: plasma; how it was run: as §3
Homo sapiens [8] = test: Toxicity in healthy human assessed as dizziness at 200 mg QID, po administered as suspension for 7 days; assay type: organism-based; conditions: in vivo, 168 h; how it was run: as §2
[9] = AUC in healthy human at 400 mg administered as single dose suspension coadministered with nutritional supplement and 4 mg loperamide as two 2 mg tablets; assay type: ADME, organism-based; conditions: plasma
How it was run: (§4)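 A three-way crossover in 13 healthy subjects gave one 400 mg oral suspension dose with a nutritional supplement, either alone, with metoclopramide 10 mg orally three times daily on the day before and the day of dosing, or with a single 4 mg dose of loperamide. Plasma was taken 0–168 h for LC-MS/MS. Analysis was noncompartmental.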

Homo sapiens [10] = test: Toxicity in healthy human assessed as adverse events at 400 mg administered as single dose suspension coadministered with proton pump inhibitor; assay type: organism-based; parameters: scale not given: the % may be the effect or the level left; conditions: in vivo; how it was run: as §2
Homo sapiens [11] = test: Toxicity in healthy human assessed as dizziness at 400 mg administered as single dose suspension coadministered with nutritional supplement; assay type: organism-based; conditions: in vivo
How it was run: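 Three-way randomized crossover in 13 healthy volunteers with a 7- to 10-day washout. Each period was one 400-mg oral posaconazole suspension dose with a nutritional supplement. Metoclopramide 10 mg was given orally three times daily on the day before and the day of dosing; loperamide was a single 4 mg. Safety was assessed from adverse events, tabulated by body system and severity per treatment.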

[12] = Apparent volume of distribution in healthy human at 400 mg administered as single dose suspension coadministered with nutritional supplement and 4 mg loperamide as two 2 mg tablets; assay type: ADME, organism-based; conditions: in vivo, po, read-out: Vc/F; how it was run: as §4
Homo sapiens [13] = test: Toxicity in healthy human assessed as adverse events at 400 mg administered as single dose suspension coadministered with acidic carbonated beverage and proton pump inhibitor; assay type: organism-based; parameters: scale not given: the % may be the effect or the level left; conditions: in vivo; how it was run: as §2
[14] = Cmax in fasted healthy human plasma at 400 mg administered as single dose suspension after consumption of high fat meal; assay type: ADME, organism-based; parameters: dose 400 mg; how it was run: as §3
Homo sapiens [15] = test: Toxicity in healthy human assessed as adverse events at 200 mg QID, po administered as suspension for 7 days; assay type: organism-based; conditions: in vivo, 168 h; how it was run: as §2
[16] = Apparent volume of distribution in fasted healthy human at 400 mg administered as single dose suspension coadministered with acidic carbonated beverage and proton pump inhibitor; assay type: ADME, organism-based; conditions: in vivo, read-out: Vc/F
How it was run: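 This was a four-way crossover in 12 healthy subjects with 7–10 day washouts. Each took one fasting 400 mg oral suspension dose, with 12 oz ginger ale and/or esomeprazole 40 mg once each morning on days −2 to 1, with dosing on day 1. Plasma was sampled 0–168 h and measured by LC-MS/MS (LLOQ 5.00 ng/ml). Analysis was noncompartmental, with CL/F = dose/AUC_I and V/F = (CL/F)/K.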

[17] = Tmax in healthy human at 400 mg BID, po administered as suspension for 7 days coadministered with nutritional supplement; assay type: ADME, organism-based; conditions: in vivo
How it was run: (§5)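 Healthy volunteers given oral suspension (40 mg/ml) for 7 days, fasted or with nutritional supplement (Boost); four-way crossover, 14–21-day washout, nonfat snacks ≤800 cal/day allowed. On day 7 only the morning dose was given; plasma sampled predose to 168 h after it. LC-MS/MS (LLOQ 5.00 ng/ml). t1/2 = ln(2)/K from log-linear terminal slope; Tmax as median.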

Homo sapiens [18] = test: Toxicity in healthy human assessed as adverse events at 400 mg administered as single dose suspension coadministered with nutritional supplement; assay type: organism-based; conditions: in vivo; how it was run: as §2
[19] = Half life in healthy human at 400 mg administered as single dose suspension coadministered with nutritional supplement and 4 mg loperamide as two 2 mg tablets; assay type: ADME, organism-based; conditions: in vivo
How it was run: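 Oral suspension (40 mg/ml) single dose with nutritional supplement plus loperamide 4 mg single dose, healthy volunteers, three-way crossover with 7–10-day washout. EDTA plasma drawn predose and 1–168 h postdose. LC-MS/MS assay (LLOQ 5.00 ng/ml). Noncompartmental parameters; Tmax reported as median (range).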

[20] = Apparent total body clearance in fasted healthy human at 400 mg administered as single dose suspension; assay type: ADME, organism-based; conditions: in vivo
[21] = Cmax in plasma in hematopoietic stem cell transplant recipient human with GVHD; assay type: ADME, organism-based
Homo sapiens [22] = test: Apparent total body clearance in healthy human at 200 mg QID, po administered as suspension for 7 days coadministered with nutritional supplement; assay type: ADME, organism-based; conditions: in vivo, 168 h; how it was run: as §1
Homo sapiens [23] = test: AUC in healthy human at 200 mg QID, po administered as suspension for 7 days coadministered with nutritional supplement; assay type: ADME, organism-based, Plasma; conditions: in vivo, 168 h; how it was run: as §1
[24] = Cmax in healthy human plasma at 400 mg BID, po administered as suspension for 7 days coadministered with nutritional supplement; assay type: ADME, organism-based; parameters: dose 400 mg, route oral; how it was run: as §1
[25] = Tmax in fasted healthy human at 200 mg QID, po administered as suspension for 7 days; assay type: ADME, organism-based; conditions: in vivo; how it was run: as §5
[26] = Apparent total body clearance in fasted healthy human at 400 mg administered as single dose suspension after 20 mins after consumption of high fat meal; assay type: ADME, organism-based; conditions: in vivo; how it was run: as §3
[27] = Tmax in fasted healthy human at 400 mg administered as single dose suspension after consumption of high fat meal; assay type: ADME, organism-based; conditions: in vivo
How it was run: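 Single oral suspension dose in healthy volunteers while fasting, 5 min before, midway through (about 10 min into a 20-min meal), or 20 min after a high-fat meal (approx 50 g fat); four-way crossover, 7–10-day washout. Plasma 0–168 h by LC-MS/MS (LLOQ 5.00 ng/ml). t1/2 = ln(2)/K; Tmax median.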

CC[C@@H]([C@H](C)O)n1ncn(-c2ccc(N3CCN(c4ccc(OC[C@@H]5CO[C@@](Cn6cncn6)(c6ccc(F)cc6F)C5)cc4)CC3)cc2)c1=O [POSACONAZOLE]
CL/F (Homo sapiens [1]): 54.6 L/h
Activity (Homo sapiens [2]): 25%
AUC at 5 min [3]: 10000 ng·h/mL
Activity (Homo sapiens [4]): 75%
Activity (Homo sapiens [5]): 33%
CL/F [6]: 395 mL/min
AUC [7]: 21000 ng·h/mL
Activity (Homo sapiens [8]): 33%
AUC [9]: 10400 ng·h/mL
Activity (Homo sapiens [10]): 25%
Activity (Homo sapiens [11]): 15%
Vd/F [12]: 1750 L
Activity (Homo sapiens [13]): 25%
Cmax [14]: 544 ng/mL
Activity (Homo sapiens [15]): 75%
Vd/F [16]: 3920 L
Tmax [17]: 6 h
Activity (Homo sapiens [18]): 38%
half-life [19]: 27.5 h
CL/F [20]: 1390 mL/min
Cmax [21]: 1460 ng/mL
CL/F (Homo sapiens [22]): 20.4 L/h
AUC (Homo sapiens [23]): 112000 ng·h/mL
Cmax [24]: 1590 ng/mL
Tmax [25]: 4 h
CL/F [26]: 395 mL/min
Tmax [27]: 6 h

From ChEMBL document CHEMBL1671645, “Pharmacokinetics and absorption of posaconazole oral suspension under various gastric conditions in healthy volunteers” (Antimicrob Agents Chemother, 2009)
